How the values were obtained:
[1] = molecular target: T1, Tyrosine-protein phosphatase non-receptor type 1 (Homo sapiens) (UniProt P18031); assay: Inhibition of recombinant human PTP1B at 10 uM by malachite green assay relative to control
T1 sequence (whole entry): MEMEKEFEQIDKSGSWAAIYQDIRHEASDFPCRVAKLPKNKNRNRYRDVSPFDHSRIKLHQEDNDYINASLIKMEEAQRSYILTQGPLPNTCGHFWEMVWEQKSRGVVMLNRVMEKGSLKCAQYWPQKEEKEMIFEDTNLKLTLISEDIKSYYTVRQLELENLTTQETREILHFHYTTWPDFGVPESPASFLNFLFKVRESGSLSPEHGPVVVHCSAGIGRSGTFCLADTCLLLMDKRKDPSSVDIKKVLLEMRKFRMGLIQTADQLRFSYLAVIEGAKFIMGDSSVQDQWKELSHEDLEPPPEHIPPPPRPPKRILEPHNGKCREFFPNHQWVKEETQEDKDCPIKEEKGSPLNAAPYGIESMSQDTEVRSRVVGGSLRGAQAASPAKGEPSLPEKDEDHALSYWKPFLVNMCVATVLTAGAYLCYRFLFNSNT
In short: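 Human recombinant PTP1B incubated with test compound at 10 µM; DMSO as control. Colorimetric, non-radioactive assay detecting free phosphate released, read with Biomol red phosphate reagent (malachite green basis). Percent inhibition is calculated against control activity without inhibitor, taken as 100%, from three independent sets of experiments.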

[2] = molecular target: T2, Tyrosine-protein phosphatase non-receptor type 1 (Homo sapiens, UniProt P18031); assay: Inhibition of recombinant human PTP1B by malachite green assay
T2 sequence (P18031 whole entry): T1 sequence (whole entry)
In short: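 Human recombinant PTP1B; compounds giving around 50% inhibition at 10 µM are retested at six concentrations. Free phosphate released is detected colorimetrically with Biomol red (malachite green).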

Danio rerio [3] = organism: Danio rerio; assay: Toxicity in zebra fish embryo assessed as developmental delay at 10 uM after 24 to 72 hrs by visible light microscopy; format: organism-based; conditions: zebrafish, in vivo
In short: (§1)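 Wild-type Indian zebrafish strain kept at 28 °C, 14:10 h light/dark. Embryos from natural mating raised 24 h in E3 medium, dechorionated at 24 hpf with 500 µg/ml Pronase K for 10 min. Six embryos per well exposed to compound at 10 µM final in 0.1% DMSO for 24, 48 and 72 h. Controls received 0.1% DMSO. Embryos scored under visible light microscopy at intervals.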

Danio rerio [4] = assay: Toxicity in zebra fish embryo assessed as oedema at 10 uM after 24 to 72 hrs by visible light microscopy; format: organism-based; conditions: zebrafish, in vivo; in short: as §1
Danio rerio [5] = organism: Danio rerio; assay: Toxicity in zebra fish embryo assessed as death at 10 uM after 24 to 72 hrs by visible light microscopy; format: organism-based; conditions: zebrafish, in vivo; in short: as §1
Danio rerio [6] = organism: Danio rerio; assay: Toxicity in zebra fish embryo assessed as deformation at 10 uM after 24 to 72 hrs by visible light microscopy; format: organism-based; conditions: zebrafish, in vivo; in short: as §1

## Cc1ccc(C(=O)O)cc1NC(=O)CSc1nc2cc([N+](=O)[O-])ccc2[nH]1
[1]
  inhibition: 26.9%

## Cc1ccc(C(=O)O)cc1NC(=O)CSc1nnc(-c2ccc(O)cc2)o1
[1]
  inhibition: 47%
[2]
  IC50: 10.3 µM

## Cc1ccc(C(=O)O)cc1NC(=O)CSc1nnc(-c2ccccc2O)o1
[1]
  inhibition: 38.8%

## Cc1ccc(C(=O)O)cc1NC(=O)CSc1nc2ccccc2[nH]1
[1]
  inhibition: 47.8%
[2]
  IC50: 15.2 µM

## Cc1ccc(C(=O)O)cc1NC(=O)CSc1nnc(-c2ccccc2Cl)o1
[1]
  inhibition: 27.5%

## Cc1ccc(C(=O)O)cc1NC(=O)CSc1nnc(-c2ccc(Cl)cc2Cl)o1
[1]
  inhibition: 43.3%

## Cc1ccc(C(=O)O)cc1NC(=O)CSc1nnc(-c2cccc(Cl)c2Cl)o1
[1]
  inhibition: 29.9%

## COc1ccc2[nH]c(SCC(=O)Nc3cc(C(=O)O)ccc3C)nc2c1
Danio rerio [3]
  Activity: Non-toxic
Danio rerio [4]
  Activity: Non-toxic
[1]
  inhibition: 57.5%
[2]
  IC50: 8.2 µM
Danio rerio [5]
  Activity: Non-toxic
Danio rerio [6]
  Activity: Non-toxic

## Cc1ccc(C(=O)O)cc1NC(=O)CSc1nc2ccccc2o1
[1]
  inhibition: 32.8%

## COc1cc(-c2nnc(SCC(=O)Nc3cc(C(=O)O)ccc3C)o2)cc(OC)c1OC
[1]
  inhibition: 50.7%
[2]
  IC50: 9.7 µM

## Cc1ccc(C(=O)O)cc1NC(=O)CSc1nc2ccccc2s1
[1]
  inhibition: 57.5%
[2]
  IC50: 8.5 µM

## Cc1ccc(-c2nnc(SCC(=O)Nc3cc(C(=O)O)ccc3C)o2)cc1
[1]
  inhibition: 51.5%
[2]
  IC50: 8.9 µM

Reference: ChEMBL document CHEMBL3085725, “Design, synthesis and molecular modelling studies of novel 3-acetamido-4-methyl benzoic acid derivatives as inhibitors of protein tyrosine phosphatase 1B” (Eur J Med Chem, 2013)
